One data set relates to UACC-62. As to the kind of experiment: Antiproliferative activity against human UACC62 cells assessed as cell growth inhibition after 48 hrs by sulforhodamine B assay. The settings on record: UACC-62, 48 h. Type of data set: functional. An outline of the steps: (§1)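 Human tumour lines and HaCaT normal keratinocytes in 96-well plates, exposed to compound in DMSO/RPMI (final DMSO 0.2%) for 48 h at 37 °C, 5% CO2. Cells were fixed with 50% trichloroacetic acid at time zero and after treatment. Protein was stained with sulforhodamine B and read at 540 nm. TGI (total growth inhibition) was derived by non-linear regression from triplicate runs.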
For orientation: In SRB staining, fixed cells bind dye roughly in proportion to their protein.

The next data set relates to U-251. Briefly: Antiproliferative activity against human U251 cells assessed as cell growth inhibition after 48 hrs by sulforhodamine B assay. Type of data set: functional. The settings on record: U-251, 48 h. The method in brief: as §1
In another data set the test system is MCF7. As to the kind of experiment: Antiproliferative activity against human MCF7 cells assessed as cell growth inhibition after 48 hrs by sulforhodamine B assay. Type of data set: functional. To be noted: MCF7, 48 h. The method in brief: as §1
In the next data set the test system is NCI/ADR-RES. Briefly: Antiproliferative activity against human NCI/ADR-RES cells assessed as cell growth inhibition after 48 hrs by sulforhodamine B assay. It counts as functional. The method in brief: as §1
For the next data set, the system named is 786-0. Briefly: Antiproliferative activity against human 786-0 cells assessed as cell growth inhibition after 48 hrs by sulforhodamine B assay. Type of data set: functional. The settings on record: 786-0, 48 h. The method in brief: as §1
Another data set concerns NCI-H460. Briefly: Antiproliferative activity against human NCI-H460 cells assessed as cell growth inhibition after 48 hrs by sulforhodamine B assay. It counts as functional. To be noted: NCI-H460, 48 h. An outline of the steps:
as §1

The subject of a further data set is PC-3. As to the kind of experiment: Antiproliferative activity against human PC3 cells assessed as cell growth inhibition after 48 hrs by sulforhodamine B assay. To be noted: PC-3, 48 h. It counts as functional. The method in brief:
as §1

A further data set has as its system OVCAR-3. Briefly: Antiproliferative activity against human OVCAR3 cells assessed as cell growth inhibition after 48 hrs by sulforhodamine B assay. It counts as functional. To be noted: OVCAR-3, 48 h. The method in brief: as §1
A further data set relates to HT-29. As to the kind of experiment: Antiproliferative activity against human HT-29 cells assessed as cell growth inhibition after 48 hrs by sulforhodamine B assay. It counts as functional. The settings on record: HT-29, 48 h. The method in brief: as §1
The next data set concerns HaCaT. Briefly: Cytotoxicity against human HaCaT cells assessed as cell growth inhibition after 48 hrs by sulforhodamine B assay. Type of data set: cell-based. The method in brief:
as §1

The nature of data set [1]: Selectivity index, ratio of TGI for human HaCaT cells to TGI for human U251 cells. It counts as toxicity. To be noted: HaCaT cells and U251 cells, read-out: Selectivity Index.

Among the data in ChEMBL document CHEMBL4257545, “Synthesis of novel perillyl-dihydropyrimidinone hybrids designed for antiproliferative activity” (Medchemcomm, 2018) are TGI and selectivity ratio values, retold here.

For orientation: TGI means the concentration giving total growth inhibition.

As for `C=C(C)[C@@H]1CC=C(Cn2cc(COc3ccccc3C3NC(=O)NC(C)=C3C(C)=O)nn2)CC1` (stereo partly specified), the TGI is 34.2 µM in the data set on UACC-62; 30.2 µM in the data set with U-251; 68.7 µM with MCF7; over 100 µM with NCI/ADR-RES; 80.3 µM in the data set with 786-0; 83.1 µM in the data set on NCI-H460. Besides, the TGI in the data set with PC-3 turned out to be 62 µM; in the data set with OVCAR-3, 34.3 µM; with HT-29, 79.5 µM; in the data set on HaCaT it was 29.51 µM.

Consider `C=C(C)[C@@H]1CC=C(Cn2cc(COc3ccccc3C3NC(=O)NC4=C3C(=O)CC(C)(C)C4)nn2)CC1` (stereo partly specified), for which the TGI was 26.5 µM in the data set on UACC-62; 27 µM with U-251; 45 µM in the data set on MCF7; over 100 µM in the data set on NCI/ADR-RES; 26.7 µM in the data set with 786-0; 38.7 µM in the data set on NCI-H460. The TGI was determined as 21.7 µM in the data set with PC-3, 11.8 µM in the data set on OVCAR-3, 28.9 µM with HT-29 and 78.72 µM with HaCaT.

Take `C=C(C)[C@@H]1CC=C(Cn2cc(COc3ccc(C4NC(=O)NC5=C4C(=O)CC(C)(C)C5)cc3OC)nn2)CC1` (stereo partly specified): the TGI in the data set with UACC-62 was 86.2 µM; in the data set with U-251, 44 µM; with MCF7, 91.9 µM; in the data set with NCI/ADR-RES, over 100 µM; in the data set with 786-0, over 100 µM; in the data set with NCI-H460, over 100 µM. Besides, the TGI with PC-3 was over 100 µM; with OVCAR-3, 95 µM; in the data set with HT-29, over 100 µM; in the data set with HaCaT, 71.34 µM.

`C=C(C)[C@@H]1CC=C(Cn2cc(COc3ccc(C4NC(=O)NC(C)=C4C(C)=O)cc3)nn2)CC1` (stereo partly specified): the TGI is 20.5 µM in the data set with UACC-62; 20 µM in the data set on U-251; 29 µM with MCF7; over 100 µM in the data set on NCI/ADR-RES; 23.3 µM in the data set with 786-0; 78.2 µM in the data set on NCI-H460. Further, the TGI with PC-3 was found to be 49.3 µM; in the data set on OVCAR-3, 32.6 µM; in the data set with HT-29, 62.6 µM; in the data set on HaCaT, 44.47 µM.

In the case of `C=C(C)[C@@H]1CC=C(Cn2cc(COc3cc(C4NC(=O)NC5=C4C(=O)CC(C)(C)C5)ccc3OC)nn2)CC1` (stereo partly specified), the TGI with UACC-62 is 62 µM; with U-251, 8.28 µM; in the data set with MCF7, 44.8 µM; in the data set on NCI/ADR-RES, over 100 µM; with 786-0, over 100 µM; with NCI-H460 it was over 100 µM. Moreover, the TGI with PC-3 was 79.9 µM; in the data set with OVCAR-3, over 100 µM; with HT-29, over 100 µM; in the data set on HaCaT, 451.02 µM. For the same molecule, in [1], the selectivity ratio stood at 54.5.

Turning to `C=C(C)[C@@H]1CC=C(Cn2cc(COc3cc(C4NC(=O)NC(C)=C4C(=O)OCC)ccc3OC)nn2)CC1` (stereo partly specified), the TGI in the data set with UACC-62 was 37.8 µM; with U-251 it was 98.1 µM; in the data set with MCF7 it was over 100 µM; with NCI/ADR-RES it was over 100 µM; in the data set on 786-0 it was over 100 µM; in the data set on NCI-H460, over 100 µM. For the same molecule, the TGI was over 100 µM with PC-3, 13.5 µM in the data set with OVCAR-3, over 100 µM with HT-29 and 79.75 µM with HaCaT.

As to `C=C(C)[C@@H]1CC=C(Cn2cc(COc3cccc(C4NC(=O)NC5=C4C(=O)CC(C)(C)C5)c3)nn2)CC1` (stereo partly specified), the TGI was 20.9 µM in the data set on UACC-62; 26 µM in the data set on U-251; 31 µM in the data set on MCF7; over 100 µM in the data set with NCI/ADR-RES; over 100 µM in the data set with 786-0; 51.6 µM with NCI-H460. Besides, the TGI is 21.9 µM in the data set on PC-3, over 100 µM in the data set with OVCAR-3, 49 µM in the data set with HT-29 and 36.44 µM in the data set with HaCaT.

As to `C=C(C)[C@@H]1CC=C(Cn2cc(COc3cc(C4NC(=O)NC(C)=C4C(C)=O)ccc3OC)nn2)CC1` (stereo partly specified), the TGI in the data set on UACC-62 was over 100 µM; in the data set with U-251 it was over 100 µM; in the data set with MCF7, over 100 µM; in the data set with NCI/ADR-RES it was 84.9 µM; in the data set on 786-0 it was over 100 µM; in the data set with NCI-H460, over 100 µM. Moreover, the TGI with PC-3 is over 100 µM; with OVCAR-3 it was over 100 µM; with HT-29, 96 µM; in the data set on HaCaT, 486.19 µM.

On to `C=C(C)[C@@H]1CC=C(Cn2cc(COc3ccccc3C3NC(=O)NC(C)=C3C(=O)OCC)nn2)CC1` (stereo partly specified), for which the TGI with UACC-62, with U-251, with MCF7, in the data set on NCI/ADR-RES, with 786-0 and in the data set with NCI-H460 was over 100 µM throughout. Besides, the TGI was over 100 µM with PC-3, 81.2 µM in the data set on OVCAR-3, over 100 µM with HT-29 and 294.37 µM in the data set with HaCaT.

As to `COc1cccc2c1C(=O)c1c(O)c3c(c(O)c1C2=O)C[C@@](O)(C(=O)CO)C[C@@H]3O[C@H]1C[C@H](N)[C@H](O)[C@H](C)O1` [DOXORUBICIN], the concentration for total growth inhibition (TGI) is 1.66 µM with UACC-62; 0.09 µM with U-251; 0.99 µM in the data set with MCF7; 0.78 µM in the data set with NCI/ADR-RES; 0.02 µM with 786-0; 0.46 µM with NCI-H460. The TGI with PC-3 amounted to 15.7 µM; with OVCAR-3 it was 0.04 µM; in the data set on HT-29, 0.88 µM; with HaCaT it was 1.47 µM.

Consider `C=C(C)[C@@H]1CC=C(Cn2cc(COc3ccc(C4NC(=O)NC(C)=C4C(=O)OCC)cc3)nn2)CC1` (stereo partly specified), for which the TGI in the data set with UACC-62 was 19.2 µM; with U-251 it was 12.4 µM; in the data set on MCF7, 43.1 µM; in the data set on NCI/ADR-RES it was over 100 µM; with 786-0 it was 97.1 µM; in the data set with NCI-H460, over 100 µM. The TGI was determined as 92.2 µM in the data set on PC-3, 6.9 µM in the data set on OVCAR-3, 77.1 µM with HT-29 and 165.69 µM with HaCaT.

Regarding `C=C(C)[C@@H]1CC=C(Cn2cc(COc3cccc(C4NC(=O)NC(C)=C4C(C)=O)c3)nn2)CC1` (stereo partly specified), the TGI is 31.6 µM in the data set with UACC-62; 30.5 µM in the data set on U-251; 43 µM with MCF7; over 100 µM with NCI/ADR-RES; 44.1 µM in the data set with 786-0; over 100 µM in the data set on NCI-H460. The TGI with PC-3 was 49.8 µM; in the data set on OVCAR-3, 13.3 µM; with HT-29, 86.2 µM; in the data set on HaCaT, 115.66 µM.

With `C=C(C)[C@@H]1CC=C(Cn2cc(COc3ccc(C4NC(=O)NC(C)=C4C(=O)OCC)cc3OC)nn2)CC1` (stereo partly specified), the total growth inhibition concentration (TGI) is 26.7 µM with UACC-62; 11.3 µM in the data set on U-251; 82.5 µM in the data set with MCF7; over 100 µM in the data set with NCI/ADR-RES; 87.3 µM in the data set on 786-0; over 100 µM in the data set on NCI-H460. Moreover, the TGI with PC-3 is 54.4 µM; with OVCAR-3, 53.8 µM; in the data set with HT-29, over 100 µM; in the data set with HaCaT, 75.76 µM.

Take `C=C(C)[C@@H]1CC=C(Cn2cc(COc3ccc(C4NC(=O)NC(C)=C4C(C)=O)cc3OC)nn2)CC1` (stereo partly specified): the TGI is 3.83 µM with UACC-62; 77.9 µM with U-251; 53.3 µM with MCF7; 80.2 µM in the data set on NCI/ADR-RES; 88.1 µM with 786-0; over 100 µM in the data set with NCI-H460. Also, the TGI in the data set with PC-3 was determined as 85.7 µM; in the data set on OVCAR-3, 48 µM; in the data set on HT-29, 95 µM; with HaCaT, 147.92 µM.
